ChEMBL document CHEMBL2062365, “Suppressive effects of coumarins from Mammea siamensis on inducible nitric oxide synthase expression in RAW264.7 cells” (Bioorg Med Chem, 2012)
Activity calls are given as the source filed them. No cut-off for these calls is given here.

Experiments:
[1] = system: RAW264.7; test: Antiinflammatory activity in mouse RAW264.7 cells assessed as inhibition of LPS-induced NO production at 10 uM incubated for 10 mins prior to LPS-challenge measured after 18 hrs by Griess method relative to control; format: functional
Method in brief: (§1)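 RAW264.7 cells (DMEM, 10% FBS, 37 °C, 5% CO2) seeded at 2.5 × 10^5 cells/well. After 6 h, nonadherent cells were washed off. Adherent cells were exposed to test compound for 10 min, then to LPS (E. coli 055:B5, final 10 µg/mL) for 18 h. Supernatant nitrite was measured by Griess reaction. Inhibition % = (A−B)/(A−C)×100, with C as the no-LPS control. IC50 was read graphically; N = 4, mean ± SEM. CAPE was the reference.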

[2] = system: RAW264.7; test: Antiinflammatory activity in mouse RAW264.7 cells assessed as inhibition of LPS-induced NO production at 30 uM incubated for 10 mins prior to LPS-challenge measured after 18 hrs by Griess method relative to control; format: functional; method in brief: as §1
[3] = system: RAW264.7; test: Antiinflammatory activity in mouse RAW264.7 cells assessed as inhibition of LPS-induced NO production incubated for 10 mins prior to LPS-challenge measured after 18 hrs by Griess method; format: functional, cell-based; method in brief: as §1
[4] = system: RAW264.7; test: Antiinflammatory activity in mouse RAW264.7 cells assessed as inhibition of LPS-induced NO production at 1 uM incubated for 10 mins prior to LPS-challenge measured after 18 hrs by Griess method relative to control; format: functional; method in brief: as §1
[5] = Cytotoxicity against mouse RAW264.7 cells assessed as cell viability at 3 uM after 18 hrs by MTT assay; format: cell-based; details: read-out: Activity
Method in brief: (§2)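 MTT viability assay. RAW264.7 cells seeded at 1.0 × 10^5 cells/well; after 6 h, nonadherent cells were washed off. Adherent cells were cultured with test compound for 18 h. MTT (5 mg/mL in PBS) was added for 2 h at 37 °C. Formazan was dissolved in isopropanol with 0.04 M HCl and OD read at 570 nm (reference 655 nm).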

[6] = Cytotoxicity against mouse RAW264.7 cells assessed as cell viability at 10 uM after 18 hrs by MTT assay; format: cell-based; details: read-out: Activity; method in brief: as §2
[7] = Cytotoxicity against mouse RAW264.7 cells assessed as cell viability at 30 uM after 18 hrs by MTT assay; format: cell-based; details: read-out: Activity; method in brief: as §2
[8] = system: RAW264.7; test: Antiinflammatory activity in mouse RAW264.7 cells assessed as inhibition of LPS-induced NO production at 3 uM incubated for 10 mins prior to LPS-challenge measured after 18 hrs by Griess method relative to control
[9] = system: RAW264.7; test: Antiinflammatory activity in mouse RAW264.7 cells assessed as inhibition of LPS-induced NO production at 10 uM relative to control; format: functional; method in brief: as §1
[10] = system: RAW264.7; test: Antiinflammatory activity in mouse RAW264.7 cells assessed as inhibition of LPS-induced NO production at 100 uM relative to control; format: functional; method in brief: as §1
[11] = system: RAW264.7; test: Antiinflammatory activity in mouse RAW264.7 cells assessed as inhibition of LPS-induced iNOS expression at 1 to 30 uM incubated for 10 mins prior to LPS-challenge measured after 12 hrs by Western blot analysis; format: functional, cell-based
Method in brief: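 RAW264.7 cells (5.0 × 10^6/well, 6-well) adhered for 6 h. Compound was added for 10 min, then LPS (final 10 µg/mL) for 12 h. Lysates were sonicated and normalized by BCA. 50 µg protein/lane was run on 10% SDS–PAGE and transferred to PVDF. Blots were probed for iNOS and β-actin (primary 1:1000, HRP secondary 1:5000) and detected by ECL.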

[12] = system: RAW264.7; test: Inhibition of SAPK/JNK phosphorylation in LPS-induced mouse RAW264.7 cells at 1 to 30 uM incubated for 10 mins prior to LPS-challenge measured after 30 mins by Western blot analysis; format: cell-based
Method in brief: (§3)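 RAW264.7 cells (5.0 × 10^6/well) adhered for 6 h. Compound was added for 10 min, then LPS (final 10 µg/mL) for 30 min. BCA-normalized lysates, 25 µg/lane, were run on 10% SDS–PAGE and transferred to PVDF. Phospho-proteins (p-JNK, p-p38, p-STAT1 Ser727) were blocked in Blocking One-P, others (NF-κB p65) in Blocking One. Primary antibodies 1:1000 for 1 h at rt; detection by ECL.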

[13] = target: MAP kinase p38 (Mus musculus) (UniProt P47811+O08911+Q9WUI1+Q9Z1B7); test: Inhibition of p38 phosphorylation in LPS-induced mouse RAW264.7 cells at 1 to 30 uM incubated for 10 mins prior to LPS-challenge measured after 30 mins by Western blot analysis; format: cell-based; method in brief: as §3
[14] = target: T1, Signal transducer and activator of transcription 1 (Mus musculus) (UniProt P42225); test: Inhibition of STAT1 phosphorylation in LPS-induced mouse RAW264.7 cells incubated for 10 mins prior to LPS-challenge measured after 30 mins by Western blot analysis; format: cell-based; method in brief: as §3
T1 sequence (whole entry): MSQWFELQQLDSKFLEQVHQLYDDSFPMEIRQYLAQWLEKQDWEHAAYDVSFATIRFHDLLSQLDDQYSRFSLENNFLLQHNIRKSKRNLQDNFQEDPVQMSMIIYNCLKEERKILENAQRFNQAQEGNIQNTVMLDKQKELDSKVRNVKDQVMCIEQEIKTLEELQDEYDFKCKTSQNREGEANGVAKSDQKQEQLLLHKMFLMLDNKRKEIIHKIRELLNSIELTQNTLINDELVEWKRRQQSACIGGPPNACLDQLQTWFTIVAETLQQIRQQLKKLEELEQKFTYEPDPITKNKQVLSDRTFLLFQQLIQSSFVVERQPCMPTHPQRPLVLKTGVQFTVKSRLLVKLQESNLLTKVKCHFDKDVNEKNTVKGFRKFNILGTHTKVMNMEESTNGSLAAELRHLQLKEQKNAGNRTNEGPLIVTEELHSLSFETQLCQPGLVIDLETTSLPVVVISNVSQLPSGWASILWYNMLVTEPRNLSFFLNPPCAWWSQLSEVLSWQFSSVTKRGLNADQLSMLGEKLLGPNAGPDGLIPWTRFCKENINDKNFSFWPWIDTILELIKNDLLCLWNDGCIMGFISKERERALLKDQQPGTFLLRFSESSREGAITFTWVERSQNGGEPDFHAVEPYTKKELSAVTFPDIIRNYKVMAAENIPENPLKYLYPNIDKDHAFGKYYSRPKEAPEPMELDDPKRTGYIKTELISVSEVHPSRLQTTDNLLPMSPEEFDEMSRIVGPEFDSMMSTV

Compound	IC50 [3] [µM]	inhibition [13]	inhibition [14]	inhibition at 10 µM [1] [%]	inhibition at 30 µM [2] [%]	inhibition at 1 µM [4] [%]	viability at 18 h, 3 µM [5] [%]	viability at 18 h, 10 µM [6] [%]	viability at 18 h, 30 µM [7] [%]	inhibition at 3 µM [8] [%]	inhibition at 10 µM [9] [%]	inhibition at 100 µM [10] [%]	inhibition [11]	inhibition [12]
CCCc1cc(=O)oc2c3c(c(C(=O)C(C)CC)c(O)c12)OC(C)(C)C=C3 (stereo not drawn)	> 30	–	–	10.6	13.3	–	–	–	–	–	–	–	–	–
CCCC(=O)c1c2c(c3oc(=O)cc(CCC)c3c1O)C=CC(C)(C)O2	> 30	–	–	9.9	13.8	–	–	–	–	–	–	–	–	–
Nc1n[nH]c2nnc(-c3c(-c4ccccc4)nn4ccccc34)cc12	–	–	–	–	–	–	–	–	–	–	7.2	–	–	–
COc1cccc(-c2cc(=O)c3ccccc3o2)c1N	–	–	–	–	–	–	–	–	–	–	–	-2.4	–	–
CCC(C)C(=O)c1c2c(c3oc(=O)cc(-c4ccccc4)c3c1O)C=CC(C)(C)O2 (stereo not drawn)	> 30	–	–	12.9	18.3	–	–	–	–	–	–	–	–	–
CCCC(=O)c1c2c(c3oc(=O)cc(-c4ccccc4)c3c1O)C=CC(C)(C)O2	> 30	–	–	9.4	14.3	–	–	–	–	–	–	–	–	–
O=C(/C=C/c1ccc(O)c(O)c1)OCCc1ccccc1 [CAFFEIC ACID PHENETHYL ESTER]	3.8	–	–	98.4	100	5.4	–	76.4	15.6	45.7	–	–	–	–
CCCC(=O)c1c(O)c2c(c3c([C@@H](O)CC)cc(=O)oc13)OC(C)(C)C=C2 [DEACETYLMAMMEA E/BC CYCLO D]	19.7	–	–	33.1	62.3	15.1	–	–	107	20.2	–	–	–	–
CC[C@H](O)c1cc(=O)oc2c(CC=C(C)C)c(O)c(C(=O)CC(C)C)c(O)c12 [KAYEASSAMIN G]	0.8	inactive	Dose-dependent effect	81.5	72.3	51	–	–	83.7	55.9	–	–	Active	inactive
CCCC(=O)c1c(O)c(CC=C(C)C)c2oc(=O)cc(-c3ccccc3)c2c1O [MAMMEA A/AC]	13	–	–	46.9	67.6	0.6	–	–	96.8	14.2	–	–	–	–
CC(C)=CCc1c(O)c(C(=O)C(C)C)c(O)c2c(-c3ccccc3)cc(=O)oc12 [MESUOL]	1.3	inactive	Dose-dependent effect	89.4	103	33.7	57.2	27.2	10.1	83.4	–	–	Active	inactive
Oc1ccc(-c2nc(-c3ccncc3)c(-c3ccc(F)cc3)[nH]2)cc1 [SB-202190]	16	–	–	36.8	70.2	–	–	–	81.4	–	–	–	–	–

The next lines start with results.

IC50 [3] [µM]	inhibition [13]	inhibition [14]	Compound	inhibition at 10 µM [1] [%]	inhibition at 30 µM [2] [%]	inhibition at 1 µM [4] [%]	viability at 18 h, 3 µM [5] [%]	viability at 18 h, 10 µM [6] [%]	viability at 18 h, 30 µM [7] [%]	inhibition at 3 µM [8] [%]	inhibition at 10 µM [9] [%]	inhibition at 100 µM [10] [%]	inhibition [11]	inhibition [12]
7.9	–	–	CCC(C)C(=O)c1c(O)c(CC=C(C)C)c(O)c2c([C@H](CC)OC(C)=O)cc(=O)oc12 (stereo partly drawn)	50.5	89.1	-1.5	55.3	29.9	11	24.2	–	–	–	–
26.6	–	–	CCCC(=O)c1c(O)c(C/C=C(\C)CCC=C(C)C)c(O)c2c([C@@H](O)CC)cc(=O)oc12 [KAYEASSAMIN A]	29.7	56.6	5	–	–	82.4	15	–	–	–	–
6.1	–	–	CCCC(=O)c1c(O)c(CC=C(C)C)c2oc(=O)cc([C@@H](O)CC)c2c1O [KAYEASSAMIN E]	67.1	63.8	38.7	–	42.8	42.2	38.8	–	–	–	–
6	–	–	CCC(C)C(=O)c1c(O)c(CC=C(C)C)c2oc(=O)cc([C@@H](O)CC)c2c1O (stereo partly drawn) [KAYEASSAMIN F]	60.7	63.1	31.4	–	55.2	31.5	41.3	–	–	–	–
1.8	inactive	Dose-dependent effect	CCCC(=O)c1c(O)c(C/C=C(\C)CCC=C(C)C)c(O)c2c([C@H](CC)OC(C)=O)cc(=O)oc12 [MAMMEASIN A]	88.1	92	27.5	56.4	24.1	10.2	72.9	–	–	Active	inactive
6.4	–	–	CC[C@H](OC(C)=O)c1cc(=O)oc2c(C(=O)CC(C)C)c(O)c(C/C=C(\C)CCC=C(C)C)c(O)c12 [MAMMEASIN B]	64.7	88.2	0.6	60.3	20.2	13.6	31.1	–	–	–	–
5	–	–	CCC(C)C(=O)c1c(O)c(C/C=C(\C)CCC=C(C)C)c(O)c2c([C@H](CC)OC(C)=O)cc(=O)oc12 (stereo partly drawn) [SURANGIN B]	74.3	91.1	8.5	67.1	42.3	18.1	35.7	–	–	–	–
6.8	–	–	CCC(C)C(=O)c1c(O)c(C/C=C(\C)CCC=C(C)C)c(O)c2c([C@@H](O)CC)cc(=O)oc12 (stereo partly drawn) [SURANGIN C]	56.7	71.3	18.1	–	61.7	42.9	40.8	–	–	–	–
6.2	–	–	CC[C@H](O)c1cc(=O)oc2c(C(=O)CC(C)C)c(O)c(C/C=C(\C)CCC=C(C)C)c(O)c12 [SURANGIN D]	55.4	74	22.7	–	–	104	41.1	–	–	–	–
